{"source": "ChEMBL document CHEMBL4038305", "about": "“Benzoxaborole Antimalarial Agents. Part 5. Lead Optimization of Novel Amide Pyrazinyloxy Benzoxaboroles and Identification of a Preclinical Candidate” (J Med Chem, 2017)", "key": {"Plasmodium berghei [1]": {"tested_on": "Plasmodium berghei", "assay": "Antimalarial activity against Plasmodium berghei infected in Swiss Webster mouse assessed as mouse survival rate at 200 mg/kg administered once daily via oral gavage for 4 consecutive days beginning 1 hr after infection measured on day 17 post infection relative to control", "assay_type": "functional", "summary_of_the_method": "(§1)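 P. berghei-infected erythrocytes taken from a previously infected mouse were injected intraperitoneally. Oral dosing, once daily for 4 consecutive days, began 1 h after infection, in polyethylene glycol 300/propylene glycol/water (55/25/20 by weight). Chloroquine at 30 mg/kg was the positive control, with a vehicle-only group. Percent survival was recorded daily from day 4 to day 20.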"}, "Lymphocyte [2]": {"tested_on": "Lymphocyte", "assay": "Genotoxicity in human lymphocytes at 0.5 to 355 ug/mL after 3 to 28 hrs in absence of rat liver S9 fraction by micronucleus assay", "assay_type": "toxicity, cell-based"}, "Plasmodium berghei [3]": {"tested_on": "Plasmodium berghei", "assay": "Antimalarial activity against Plasmodium berghei infected in Swiss Webster mouse assessed as mouse survival rate at 100 mg/kg administered once daily via oral gavage for 4 consecutive days beginning 1 hr after infection measured on day 19 post infection relative to control", "assay_type": "functional", "summary_of_the_method": "(§2)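 Mice given an intraperitoneal injection of P. berghei-infected erythrocytes taken from a previously infected animal. Oral dosing once daily for 4 consecutive days, starting 1 h after infection. Vehicle: polyethylene glycol 300/propylene glycol/water (weight ratio 55/25/20). Percent survival recorded daily from day 4 to day 20. Chloroquine 30 mg/kg and vehicle-only groups served as controls.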"}, "Plasmodium berghei [4]": {"tested_on": "Plasmodium berghei", "assay": "Antimalarial activity against Plasmodium berghei infected in Swiss Webster mouse assessed as mouse survival rate at 100 mg/kg administered once daily via oral gavage for 4 consecutive days beginning 1 hr after infection measured on day 18 post infection relative to control", "assay_type": "functional", "summary_of_the_method": "as §2"}, "[5]": {"assay": "Terminal half life in Sprague-Dawley rat at 5 mg/kg, po via gavage by HPLC/MS analysis", "assay_type": "ADME, organism-based", "details": "in vivo, read-out: beta t1/2 (converted)"}, "Plasmodium falciparum": {"tested_on": "Plasmodium falciparum", "assay": "Antimalarial activity against intraerythrocytic stage of Plasmodium falciparum assessed as time required to clear 99.9% of initial parasite population at 10 times IC50 preincubated for 24 hrs followed by [3H]-hypoxanthine addition measured after 24 hrs by scintillation counting method", "assay_type": "functional", "summary_of_the_method": "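In vitro P. falciparum parasite reduction ratio assay run at 10×, 30× and 100× IC50. Derived parameters: lag phase (time to maximal killing), PRR (parasites killed per life cycle) and PCT99.9% (time to clear 99.9% of the initial parasite population).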"}, "Salmonella typhimurium [6]": {"tested_on": "Salmonella typhimurium", "assay": "Genotoxicity in Salmonella typhimurium TA1535 assessed as number of revertants per plate at 500 ug/plate in presence of rat liver S9 fraction by Ames test (reference value: 10)", "assay_type": "toxicity", "details": "salmonella enterica subsp. enterica serovar typhimurium"}, "Salmonella typhimurium [7]": {"tested_on": "Salmonella typhimurium", "assay": "Genotoxicity in Salmonella typhimurium TA1537 assessed as number of revertants per plate at 15 ug/plate in presence of rat liver S9 fraction by Ames test (reference value: 11 +/- 4)", "assay_type": "toxicity", "details": "salmonella enterica subsp. enterica serovar typhimurium"}, "Lymphocyte [8]": {"tested_on": "Lymphocyte", "assay": "Genotoxicity in human lymphocytes assessed as replication index at 355.15 ug/mL after 28 hrs in absence of rat liver S9 fraction by micronucleus assay relative to control", "assay_type": "toxicity, cell-based", "summary_of_the_method": "(§3)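 Human lymphocytes exposed for 3 h with or without rat liver S9, or 28 h without S9, with 1% DMSO as vehicle control. Replication index = (binucleated + 2 × multinucleated cells)/total cells. Cytotoxicity (%) = 100 − (RI treated/RI vehicle) × 100.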"}, "Escherichia coli [9]": {"tested_on": "Escherichia coli", "assay": "Genotoxicity in Escherichia coli WP2uvrA assessed as number of revertants per plate at 5000 ug/plate in presence of rat liver S9 fraction by Ames test (reference value: 42 +/- 6)", "assay_type": "toxicity"}, "Salmonella typhimurium [10]": {"tested_on": "Salmonella typhimurium", "assay": "Genotoxicity in Salmonella typhimurium TA1537 assessed as number of revertants per plate at 50 ug/plate in absence of rat liver S9 fraction by Ames test (reference value: 19 +/- 9)", "assay_type": "toxicity", "details": "salmonella enterica subsp. enterica serovar typhimurium"}, "Salmonella typhimurium [11]": {"tested_on": "Salmonella typhimurium", "assay": "Genotoxicity in Salmonella typhimurium TA100 assessed as number of revertants per plate at 150 ug/plate in absence of rat liver S9 fraction by Ames test (reference value: 154 +/- 9)", "assay_type": "toxicity", "details": "salmonella enterica subsp. enterica serovar typhimurium"}, "[12]": {"assay": "Volume of distribution at steady state in Beagle dog at 5 mg/kg, iv by HPLC/MS analysis", "assay_type": "ADME, organism-based, Canis lupus familiaris", "details": "in vivo, read-out: Vdss"}, "Lymphocyte [13]": {"tested_on": "Lymphocyte", "assay": "Genotoxicity in human lymphocytes assessed as replication index at 160 ug/mL after 28 hrs in absence of rat liver S9 fraction by micronucleus assay relative to control", "assay_type": "toxicity, cell-based", "summary_of_the_method": "as §3"}, "Salmonella typhimurium [14]": {"tested_on": "Salmonella typhimurium", "assay": "Genotoxicity in Salmonella typhimurium TA98 assessed as number of revertants per plate at 150 ug/plate in presence of rat liver S9 fraction by Ames test (reference value: 19 +/- 8)", "assay_type": "toxicity", "details": "salmonella enterica subsp. enterica serovar typhimurium"}, "Salmonella typhimurium [15]": {"tested_on": "Salmonella typhimurium", "assay": "Genotoxicity in Salmonella typhimurium TA1535 assessed as number of revertants per plate at 150 ug/plate in presence of rat liver S9 fraction by Ames test (reference value: 10)", "assay_type": "toxicity", "details": "salmonella enterica subsp. enterica serovar typhimurium"}, "Salmonella typhimurium [16]": {"tested_on": "Salmonella typhimurium", "assay": "Genotoxicity in Salmonella typhimurium TA100 assessed as number of revertants per plate at 1.5 ug/plate in absence of rat liver S9 fraction by Ames test (reference value: 154 +/- 9)", "assay_type": "toxicity", "details": "salmonella enterica subsp. enterica serovar typhimurium"}, "Salmonella typhimurium [17]": {"tested_on": "Salmonella typhimurium", "assay": "Genotoxicity in Salmonella typhimurium TA98 assessed as number of revertants per plate at 50 ug/plate in absence of rat liver S9 fraction by Ames test (reference value: 14 +/- 6)", "assay_type": "toxicity", "details": "salmonella enterica subsp. enterica serovar typhimurium"}, "Salmonella typhimurium [18]": {"tested_on": "Salmonella typhimurium", "assay": "Genotoxicity in Salmonella typhimurium TA1537 assessed as number of revertants per plate at 50 ug/plate in presence of rat liver S9 fraction by Ames test (reference value: 11 +/- 4)", "assay_type": "toxicity", "details": "salmonella enterica subsp. enterica serovar typhimurium"}, "Lymphocyte [19]": {"tested_on": "Lymphocyte", "assay": "Genotoxicity in human lymphocytes assessed as increase in frequency of micronucleated cells at 80 ug/mL after 3 hrs in presence of rat liver S9 fraction by micronucleus assay (reference value: 0.63%)", "assay_type": "toxicity, cell-based", "details": "s9, 3 h"}, "[20]": {"assay": "Cmax in Sprague-Dawley rat plasma at 5 mg/kg, po via gavage by HPLC/MS analysis", "assay_type": "ADME, organism-based", "design": "dose 5 mg/kg, route oral", "summary_of_the_method": "(§4)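 Female CD-1 mice, male SD rats and beagle dogs received 5 mg/kg either iv or by oral gavage. Vehicle was PEG 300/propylene glycol/water (55/25/20, pH 6). Blood was sampled and drug measured by HPLC-MS/MS.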"}, "[21]": {"assay": "Clearance in Sprague-Dawley rat at 5 mg/kg, iv by HPLC/MS analysis", "assay_type": "ADME, organism-based", "details": "in vivo", "summary_of_the_method": "as §4"}, "Plasmodium berghei [22]": {"tested_on": "Plasmodium berghei", "assay": "Antimalarial activity against Plasmodium berghei infected in Swiss Webster mouse assessed as mouse survival rate at 3.7 mg/kg administered once daily via oral gavage for 4 consecutive days beginning 1 hr after infection measured on day 8 post infection relative to control", "assay_type": "functional", "summary_of_the_method": "as §1"}, "Salmonella typhimurium [23]": {"tested_on": "Salmonella typhimurium", "assay": "Genotoxicity in Salmonella typhimurium TA1535 assessed as number of revertants per plate at 1500 ug/plate in presence of rat liver S9 fraction by Ames test (reference value: 10)", "assay_type": "toxicity", "details": "salmonella enterica subsp. enterica serovar typhimurium"}, "Escherichia coli [24]": {"tested_on": "Escherichia coli", "assay": "Genotoxicity in Escherichia coli WP2uvrA assessed as number of revertants per plate at 150 ug/plate in absence of rat liver S9 fraction by Ames test (reference value: 45 +/- 9)", "assay_type": "toxicity"}, "Salmonella typhimurium [25]": {"tested_on": "Salmonella typhimurium", "assay": "Genotoxicity in Salmonella typhimurium TA1537 assessed as number of revertants per plate at 150 ug/plate in absence of rat liver S9 fraction by Ames test (reference value: 19 +/- 9)", "assay_type": "toxicity", "details": "salmonella enterica subsp. enterica serovar typhimurium"}, "[26]": {"assay": "AUC (0 to infinity) in Beagle dog at 5 mg/kg, po via gavage by HPLC/MS analysis", "assay_type": "ADME, organism-based, Canis lupus familiaris", "design": "dose 5 mg/kg, time infinity, route oral", "details": "in vivo"}, "Plasmodium berghei [27]": {"tested_on": "Plasmodium berghei", "assay": "Antimalarial activity against Plasmodium berghei infected in Swiss Webster mouse assessed as mouse survival rate at 0.3 mg/kg administered once daily via oral gavage for 4 consecutive days beginning 1 hr after infection measured on day 4 post infection relative to control", "assay_type": "functional", "summary_of_the_method": "as §2"}}, "data": [{"smiles": "CCCC1(O)CN(C(=O)c2cnc(Oc3ccc4c(c3C)B(O)OC4)cn2)C1", "values": [{"measurement": "survival at 200 mg/kg", "setting": "Plasmodium berghei [1]", "result": 0, "unit": "%"}]}, {"smiles": "Cc1c(Oc2cnc(C(=O)NCCO)cn2)ccc2c1B(O)OC2", "values": [{"measurement": "Activity", "setting": "Lymphocyte [2]", "result": "Non-Toxic"}]}, {"smiles": "Cc1c(Oc2cnc(C(=O)N3CC(O)(C(C)C)C3)cn2)ccc2c1B(O)OC2", "values": [{"measurement": "survival at 100 mg/kg", "setting": "Plasmodium berghei [3]", "result": 80, "unit": "%"}, {"measurement": "survival at 100 mg/kg", "setting": "Plasmodium berghei [4]", "result": 80, "unit": "%"}]}, {"smiles": "Cc1c(Oc2cnc(C(=O)N3CC(C)(O)C3)cn2)ccc2c1B(O)OC2", "values": [{"measurement": "half-life", "setting": "[5]", "result": 5.2, "unit": "h"}, {"measurement": "T99.9%", "setting": "Plasmodium falciparum", "result": 36, "unit": "h"}, {"measurement": "Activity", "setting": "Salmonella typhimurium [6]", "result": 6}, {"measurement": "Activity", "setting": "Salmonella typhimurium [7]", "result": 9}, {"measurement": "Activity", "setting": "Lymphocyte [8]", "result": 33, "unit": "%"}, {"measurement": "Activity", "setting": "Escherichia coli [9]", "result": 34}, {"measurement": "Activity", "setting": "Salmonella typhimurium [10]", "result": 12}, {"measurement": "Activity", "setting": "Salmonella typhimurium [11]", "result": 148}, {"measurement": "Vd", "setting": "[12]", "result": 0.29, "unit": "L/kg"}, {"measurement": "Activity", "setting": "Lymphocyte [13]", "result": 13, "unit": "%"}, {"measurement": "Activity", "setting": "Salmonella typhimurium [14]", "result": 10}, {"measurement": "Activity", "setting": "Salmonella typhimurium [15]", "result": 15}, {"measurement": "Activity", "setting": "Salmonella typhimurium [16]", "result": 144}, {"measurement": "Activity", "setting": "Salmonella typhimurium [17]", "result": 14}, {"measurement": "Activity", "setting": "Salmonella typhimurium [18]", "result": 9}, {"measurement": "Activity", "setting": "Lymphocyte [19]", "result": 0.74, "unit": "%"}, {"measurement": "Cmax", "setting": "[20]", "result": 1700, "unit": "ng/mL"}, {"measurement": "clearance", "setting": "[21]", "result": 3.88, "unit": "mL/min/kg"}, {"measurement": "survival at 3.7 mg/kg", "setting": "Plasmodium berghei [22]", "result": 0, "unit": "%"}, {"measurement": "Activity", "setting": "Salmonella typhimurium [23]", "result": 10}, {"measurement": "Activity", "setting": "Escherichia coli [24]", "result": 56}, {"measurement": "Activity", "setting": "Salmonella typhimurium [25]", "result": 15}, {"measurement": "AUC(0-inf)", "setting": "[26]", "result": 214, "unit": "µg·h/mL"}]}, {"smiles": "Cc1c(Oc2cnc(C(=O)NC(C)CO)cn2)ccc2c1B(O)OC2", "note": "(stereo not drawn)", "values": [{"measurement": "survival at 0.3 mg/kg", "setting": "Plasmodium berghei [27]", "result": 100, "unit": "%"}]}]}
